Measured values published in ChEMBL document CHEMBL5537190, “Development of Potent and Selective Monoacylglycerol Lipase Inhibitors. SARs, Structural Analysis, and Biological Characterization” (J Med Chem, 2024).
The source made the active and inactive calls. The rule behind the calls is not given here.

Experiments:
[1] = biological target: Kappa-type opioid receptor (Homo sapiens) (UniProt P41145); assay: Agonist activity at human KOP at 10 uM relative to control; format: functional; conditions: filed as agonist
[2] = Metabolic stability in human Hepatocyte assessed as clearance at 1 uM measured after 45 mins […] by LC-MS/MS analysis; format: ADME, cell-based; conditions: hepatocytes, 0.75 h
Outline: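 Hepatocyte suspensions (1×10^6 cells/mL) in William's medium with 10% FCS; human cells pooled cryopreserved. Compound 1 µM, shaken at 37 °C, 5% CO2, for up to 2 h. Sampled at 3–120 min, quenched with methanol containing internal standard, LC-MS/MS. Clint from the initial slope.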

[3] = biological target: T1, Monoglyceride lipase (Mus musculus) (UniProt O35678); assay: In-vivo inhibition of mouse MAGL assessed as decrease in arachidonic acid level in brain at 5 mg/kg, ip measured after 1 hr by LC-MS/MS analysis; format: functional, organism-based
T1 sequence (whole entry): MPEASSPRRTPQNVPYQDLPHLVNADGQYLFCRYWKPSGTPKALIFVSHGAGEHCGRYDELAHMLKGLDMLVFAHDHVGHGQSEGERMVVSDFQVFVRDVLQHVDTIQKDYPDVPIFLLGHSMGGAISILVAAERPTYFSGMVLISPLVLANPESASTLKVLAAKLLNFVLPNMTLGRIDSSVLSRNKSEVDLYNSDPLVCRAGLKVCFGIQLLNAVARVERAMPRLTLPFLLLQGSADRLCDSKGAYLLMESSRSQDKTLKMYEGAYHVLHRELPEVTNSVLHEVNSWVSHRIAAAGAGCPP
Outline: (§1)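 Adult male mice received 5 mg/kg i.p. (n = 3/group), DMSO vehicle. Killed at 1 h. Half-brains used for lipid analysis by LC-MS; the other half homogenised for MAGL activity assay. Compared with vehicle by two-tailed t-test.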

[4] = biological target: T1, Monoglyceride lipase (Mus musculus); assay: In-vivo inhibition of mouse MAGL assessed as effect on OEA level in brain at 5 mg/kg, ip measured after 1 hr by LC-MS/MS analysis; format: functional, organism-based; outline: as §1

Chain of Kappa-type opioid receptor (Homo sapiens) (P41145 whole entry): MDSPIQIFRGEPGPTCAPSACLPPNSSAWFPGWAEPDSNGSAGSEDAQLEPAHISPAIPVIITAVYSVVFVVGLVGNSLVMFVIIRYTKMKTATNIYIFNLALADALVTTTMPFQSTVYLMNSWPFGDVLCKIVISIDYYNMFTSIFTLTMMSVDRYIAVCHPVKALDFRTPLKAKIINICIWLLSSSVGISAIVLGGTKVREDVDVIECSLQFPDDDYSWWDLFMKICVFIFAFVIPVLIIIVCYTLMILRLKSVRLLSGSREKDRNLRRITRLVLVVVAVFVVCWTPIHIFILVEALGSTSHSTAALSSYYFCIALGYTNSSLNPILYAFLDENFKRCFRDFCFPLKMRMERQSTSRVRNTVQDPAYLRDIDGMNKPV

O=C1[C@H](c2ccccc2)[C@@H](c2ccccc2)N1C1CCN(C(=O)n2cncn2)CC1 (racemic)
Activity [1]: 65.2% | CLH [2]: 60.5 µL/min/mg | inhibition [3]: Active | inhibition [4]: Dose-Dependent Effect
